Assay outcomes deposited in PubChem BioAssay by several laboratories.
CHOP inh = CHOP inhibition in unfolded protein response; 220,000 tested, 3.8% active; CHO-K1 CHOP-promoter luciferase, tunicamycin-induced, 15-18 h; AID 2732; inhibition, % at 10 µM;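 active means compounds that reduced the stress-induced luciferase reporter signal by more than about 70% of percent inhibition, limit read from the data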;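 further: 0% = tunicamycin plus vehicle and 100% = wells without tunicamycin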
UPR XBP1 act = adaptive UPR (XBP1) activation; CHO-XBP1 luciferase reporter, IRE1-XBP1 UPR activation, luminescence; percent of tunicamycin response, DMSO as zero; activation, % at 20 µM; 330,000 tested, 0.33% active;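 active means versus positive control, 20 µM dose yields 30% or more activation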;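 further: 100% = tunicamycin at 10 µg/mL and 0% = DMSO only wells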
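Material – CHO cell line with stable XBP1 luciferase reporter · Buffer or medium – F12 plus 10% FBS · Compound – single point, 20 µM final compound, 1% DMSO · Schedule – 16-18 h cell attachment at 37 °C, then 6 h compound exposure · Signal – Steady-Glo luminescence read · Benchmarks – high control tunicamycin 10 µg/mL final, low control DMSO vehicle only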
Jurkat NFkB inh = lowers PMA/ionomycin-induced NF-kB signal in Jurkat cells; PMA/ionomycin-induced NF-kB luciferase reporter, luminescence; inhibition, % at 4 µM; 330,000 tested, 0.53% active; AID 435003; in the data active means inhibition above about 50%
CHOP UPR activ = activators of apoptotic arm of unfolded protein response (CHOP). CHO-CHOP luciferase reporter, UPR activation, luminescence; percent of tunicamycin response over DMSO baseline. activation, % at 10 µM. 330,000 tested, 0.34% active. AID 449763;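 active means at 10 µM dose, activation of 40% or more, normalized to positive control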;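 further: 100% = tunicamycin at 10 µg/mL and 0% = DMSO alone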
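assay system = CHO CHOP reporter cells | amount = 500 CHO-CHOP cells per well | buffer or medium = F12 with 10% FBS | incubation = 16-18 h cell attachment, then 6 h compound exposure, 37 °C | detection = luminescence read with Steady-Glo | read-out = percent activation relative to tunicamycin control | controls = tunicamycin high control, DMSO low control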
Gli-Sufu antag = antagonists of Gli-Sufu signaling. inhibition, % at 5 µM. 340,000 tested, 0.74% active. AID 588413. Sufu-KO-LIGHT fibroblasts, Gli luciferase reporter luminescence;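 active means inhibition above about 55%, limit read from the data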;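 further: 0% = DMSO-treated cells and 100% = wells with medium but no cells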
697 NFkB inh = lowers PMA/ionomycin-induced NF-kB signal in 697 B cells; 697 B-cell NF-kB luciferase reporter, 16 h; inhibition, % at 4 µM; 330,000 tested, 0.33% active; in the data active means inhibition above about 35%
* marks the source's active call; other numbers are inactive results; / = not tested or not shown. The list is not random: actives were taken first. Their share in the collection is about 3.9%.

SMILES	CHOP inh	UPR XBP1 act	Jurkat NFkB inh	CHOP UPR activ	Gli-Sufu antag	697 NFkB inh
Fc1ccccc1CNc1cc(Cl)cc(Cl)c1	90*	0	-5	1	-5	22
O=C(COC(=O)c1ccc(O)cc1)Nc1ccccc1	/	1	-2	0	25	6
O=C1CC(SC(=Nc2ccccc2)Nc2ccccc2)C(=O)N1c1ccc(Cl)c(Cl)c1 (centres undefined)	90*	-1	-10	1	-13	-2
COCCOC(=O)c1[nH]c2c(c1C)C(=O)CC(c1ccccc1)C2 (centres undefined)	-12	10	46	1	48	-16
CC(C)NS(=O)(=O)c1ccc(OCC(=O)NCc2ccc3c(c2)OCO3)c(Cl)c1	24	-3	-17	-2	-5	11
Cc1cccc(C)c1OC(=O)CSc1nnc(-c2ccccc2O)o1	92*	-1	11	0	-2	20
COc1ccc2c(c1)C(=NO)c1cc(OC)ccc1-2	72*	1	-35	0	-10	-24
COC(=O)[C@]1(C)N[C@H](CN(C)S(=O)(=O)c2ccc(OC(F)(F)F)cc2)[C@@H]2C(=O)N(Cc3ccccc3)C(=O)[C@@H]21	/	-1	-9	1	1	-9
COc1ccc2nc(NC(=O)Nc3cccc4ccccc34)sc2c1	88*	9	-18	6	-53	-57
COc1cccc(S(=O)(=O)NCc2ccc(C(=O)Nc3cccc(Cl)c3)cc2)c1	71*	-4	-4	1	11	-4
Cc1nc([N+](=O)[O-])c(Sc2nc3ccccc3[nH]2)n1Cc1ccccc1	-7	-4	13	5	0	-17
Cc1ccc(S(=O)(=O)Nc2ccc(N3CCCCC3)cc2)cc1	52	-3	-1	2	7	7
COC(=O)c1c(NC(NC(=O)CC(C)C)C(Cl)(Cl)Cl)sc2c1CCC2 (centres undefined)	91*	-2	6	1	2	6
Cc1cc(NC(=O)CSc2nc3sc4c(c3c(=O)n2C)CCCC4)no1	30	-1	10	0	1	0
CCCCN(CC)c1nc(N)c2c(N)nc(OCC)cc2c1C#N	95*	4	16	0	-9	-14
O=c1cc2c(nn1Cc1ccccc1Cl)-c1ccccc1CC2	86*	2	2	1	-1	11
Cc1ccc(Nc2nc(=O)c3cc([N+](=O)[O-])ccc3s2)cc1	93*	3	-15	2	-22	-20
Cc1ccc(S(=O)(=O)c2c(C)nn(C(C)(C)C)c2OC(=O)c2ccco2)cc1	22	-4	7	3	7	7
Cc1nc(Cl)cc(N/N=C/c2ccc(O)cc2O)n1	/	10	-14	6	19	-33
O=[N+]([O-])c1ccc2[nH]c3nc4ccccc4nc3c2c1	23	2	-15	2	57*	-11
O=C(NCc1cccnc1)Nc1cccc([N+](=O)[O-])c1	/	2	-7	1	-8	-7
Cc1cccc(COCC(CC(C)C)N2CCN(C(=O)c3ccc(C(F)(F)F)cc3)CCC2=O)c1 (centres undefined)	43	-1	-7	1	6	-8
CCOc1ccc(N=Nc2c(=O)[nH]n3c(=O)c4c([nH]c23)CCCC4)cc1	87*	-3	3	-1	2	-8
O=c1cc(N2CCN(c3ccccc3)CC2)[nH]c(=O)n1C1CCCCC1	78*	5	-10	-1	6	-30
Cc1ccc(NC2CCCCC2NS(=O)(=O)c2ccc(Cl)cc2)cc1 (centres undefined)	91*	-3	-3	-1	-2	-4
SMILES	CHOP inh	UPR XBP1 act	Jurkat NFkB inh	CHOP UPR activ	Gli-Sufu antag	697 NFkB inh
CC1=CC2=NC(=O)/C(=C/c3cccs3)C(=N)N2O1	2	2	-21	3	-1	7
COc1ccc2[nH]c(=O)c(CN(CC3CCCO3)C(=S)Nc3ccccc3)cc2c1 (centres undefined)	40	0	-4	-1	15	-11
Cc1cc(C)c(C)c(OCCCOc2cccc3cccnc23)c1	81*	-2	5	1	12	-11
Cc1cc(C)c(OCC(=O)Nc2ccc(N3CCOCC3)cc2)c(Br)c1	/	1	-6	2	/	-23
COc1ccc(S(=O)(=O)N2CCSC2)cc1C	4	-1	11	1	-6	19
CCCOP(=O)(OCCC)C(Nc1cccc(C(F)(F)F)c1)c1ccc(C)cc1 (centres undefined)	90*	-2	-7	-1	14	15
